A short description of data set [1]: folding enthalpy; higher = less favourable; fluorescence melt of hairpins on a sequencing array, two-state fit. As to conditions: sodium 0.088 M. In short, it runs like this: (§1)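 In 50 mM Na-HEPES pH 8.0 containing 25 mM NaCl, hairpins from the library on a sequenced MiSeq flow cell were imaged for Cy3 fluorescence at 2.5 °C steps up to 60 °C, with Cy3 and quencher oligos annealed. After normalisation to pre-quench Cy3 and to control constructs, two-state fits with bootstrapping gave melting temperature and folding enthalpy. Four replicates were combined by inverse-variance weighting, and fitted temperatures were shifted up by 9.35 °C to match UV melts.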

Data set [2] can be described thus: melting temperature; fluorescence melt of hairpins on a sequencing array, two-state fit, raised by 9.35 °C to match UV melts. As to conditions: sodium 0.088 M. In outline: as §1

For GCGAATCGAAAGATCGC (((.(((....)))))), in data set [1], the folding enthalpy is -31.2 kcal/mol. Moreover, the Tm in data set [2] was 57.3 °C.

As to GTGTACTCGAAAGAGCAC (((..(((....)))))), in data set [1], the folding enthalpy was -21.8 kcal/mol. Further, the Tm in data set [2] was 43.5 °C.

For the sequence GCGATCGAAAGATTACGC ((((((....)))..))), the folding enthalpy in data set [1] was -30.4 kcal/mol. Also, the Tm in data set [2] turned out to be 42 °C.

For the sequence GCCGTGCGAAAGCAGGC (((.(((....)))))), the folding enthalpy in data set [1] is -23.7 kcal/mol. In addition, in data set [2], the Tm amounted to 68.2 °C.

Turning to GTATGTGGAAACACATGC (.(((((....))))).), in data set [1], the folding enthalpy was -24.3 kcal/mol. For the same sequence, in data set [2], the Tm came to 47.9 °C.

With GCTATCGAAAGATATAGC ((((((....)))..))), in data set [1], the folding enthalpy was -25.1 kcal/mol. The Tm in data set [2] is 36.1 °C.

For CTTGGGAAACCAAG (((((....))))), the folding enthalpy in data set [1] is -22.4 kcal/mol. The Tm in data set [2] was found to be 45.9 °C.

Consider GATCTAACGATAGATC ((((((....)))))), for which, in data set [1], the folding enthalpy was -29.4 kcal/mol. The Tm in data set [2] came to 34.1 °C.

Regarding GCTCCGGCGAAAGCCAGC (((..(((....)))))), the folding enthalpy in data set [1] was -11.2 kcal/mol. Also, the Tm in data set [2] turned out to be 32.6 °C.

For the sequence GCGTTCGAAAGAAGCCGC ((((((....)))..))), the folding enthalpy in data set [1] was -22.7 kcal/mol. In data set [2], the Tm turned out to be 35.9 °C.

Regarding GGGCGTGGAAACACACCC (((.(((....))).))), the folding enthalpy in data set [1] is -40.7 kcal/mol. Moreover, the Tm in data set [2] was 51.8 °C.

For GTTGAACGAAAGTTGAAC (((.(((....))).))), in data set [1], the folding enthalpy is -25.9 kcal/mol. Also, in data set [2], the Tm worked out at 38.1 °C.

Turning to GCTTCGCGAAAGCGGCGC ((..(((....)))..)), the folding enthalpy in data set [1] was -15.6 kcal/mol. Also, the Tm in data set [2] was found to be 51.9 °C.

For GATCGCCACTGCGATC ((((((....)))))), in data set [1], the folding enthalpy is -42.9 kcal/mol. Also, the Tm in data set [2] came to 65.3 °C.

In the case of GTGTGGGGAAACTCGCAC (((.(.(....).).))), in data set [1], the folding enthalpy was -29.9 kcal/mol. In data set [2], the Tm came to 42.8 °C.

In the case of GTGCTGAAAAGCAC (((((....))))), the folding enthalpy in data set [1] is -28.1 kcal/mol. Further, in data set [2], the Tm stood at 66 °C.

As to GATCCAAGCGTGGATC ((((((....)))))), in data set [1], the folding enthalpy is -35.7 kcal/mol. Besides, the Tm in data set [2] came to 50.6 °C.

Consider GGTGTCGAAAGACATACC ((((((....)))..))), for which the folding enthalpy in data set [1] was -13.9 kcal/mol. For the same sequence, the Tm in data set [2] is 43.5 °C.

As for GATCTCTCTGGAGATC ((((((....)))))), in data set [1], the folding enthalpy was -42.8 kcal/mol. Further, the Tm in data set [2] came out at 54.8 °C.

For the sequence GCTAAGCGAAAGCTCGGC ((..(((....)))..)), the folding enthalpy in data set [1] is -19.7 kcal/mol. Further, the Tm in data set [2] was found to be 39.7 °C.

Consider GCGCGCGAAAGCGAACGC ((((((....)))..))), for which, in data set [1], the folding enthalpy was -22.9 kcal/mol. Further, the Tm in data set [2] was determined as 60 °C.

On to GATCTTGACTAAGATC ((((((....)))))), for which the folding enthalpy in data set [1] was -44 kcal/mol. Moreover, the Tm in data set [2] came to 49 °C.

As to CGCGGACTGTCCGCG ((((((...)))))), the folding enthalpy in data set [1] was -42.3 kcal/mol. Also, the Tm in data set [2] came to 64.7 °C.

Regarding GCTAAACGAAAGTTCAGC (((.(((....))).))), in data set [1], the folding enthalpy is -28.7 kcal/mol. Further, the Tm in data set [2] came out at 41.4 °C.

With GCGTGGACACGC ((((....)))), in data set [1], the folding enthalpy was -25.5 kcal/mol. The Tm in data set [2] came out at 62 °C.

As to GACAGACGAAAGTCAGTC (((.(((....))).))), the folding enthalpy in data set [1] is -28.2 kcal/mol. The Tm in data set [2] was 51.7 °C.

For GGAGGTGGAAACGCTTCC (((.(.(....).).))), the folding enthalpy in data set [1] is -23.3 kcal/mol. In addition, the Tm in data set [2] is 34.3 °C.

As to GTTGGAGGAAACTCTGAC ((..(((....)))..)), the folding enthalpy in data set [1] was -21 kcal/mol. Further, in data set [2], the Tm was 34 °C.

With GATCGCATCCGCGATC ((((((....)))))), the folding enthalpy in data set [1] is -33.4 kcal/mol. Moreover, the Tm in data set [2] came out at 68.7 °C.

For the sequence GAAGGCGAAAGCCCTTTC ((((((....)))..))), the folding enthalpy in data set [1] was -10 kcal/mol. The Tm in data set [2] was found to be 37.6 °C.

Consider GACATCCCGAAAGGGGTC (((..(((....)))))), for which the folding enthalpy in data set [1] is -11.1 kcal/mol. For the same sequence, the Tm in data set [2] came to 34.4 °C.

Turning to GCGCAAGGAAACCTACGC (((.(.(....).).))), in data set [1], the folding enthalpy was -16.4 kcal/mol. Moreover, the Tm in data set [2] amounted to 34.6 °C.

Turning to GGATGGCGAAAGCCGTCC (((.(((....))).))), in data set [1], the folding enthalpy was -28.8 kcal/mol. Further, in data set [2], the Tm came to 68.8 °C.

On to ACGTGGAAACACGT (((((....))))), for which the folding enthalpy in data set [1] is -22 kcal/mol. Further, the Tm in data set [2] was determined as 55.5 °C.

With GCTAGTGGAAACGCTAGC (((((.(....).))))), in data set [1], the folding enthalpy was -40.4 kcal/mol. Moreover, the Tm in data set [2] was 52.3 °C.

Take GCGTAGCGAAAGCAGCGC (((..((....))..))): the folding enthalpy in data set [1] was -16.6 kcal/mol. Further, in data set [2], the Tm is 65.4 °C.

For GTATCTGGAAACAGATAC (((((((....))))))), in data set [1], the folding enthalpy was -39.5 kcal/mol. The Tm in data set [2] is 56.1 °C.

GCGACTATCGC ((((...)))): the folding enthalpy in data set [1] was -16.8 kcal/mol. In addition, in data set [2], the Tm came to 46.6 °C.

For the sequence GATCGACCAGTCGATC ((((((....)))))), in data set [1], the folding enthalpy was -43.9 kcal/mol. The Tm in data set [2] was found to be 57.4 °C.

On to GTAGGGGGAAACTCCTAC (((((.(....).))))), for which the folding enthalpy in data set [1] was -28.5 kcal/mol. For the same sequence, the Tm in data set [2] was determined as 47.2 °C.

In the case of GAGCTTGGAAACAGGCTC ((((.((....)).)))), the folding enthalpy in data set [1] was -45 kcal/mol. Besides, the Tm in data set [2] turned out to be 49.3 °C.

For GATCTCGTACGAGATC ((((((....)))))), in data set [1], the folding enthalpy is -39.7 kcal/mol. Moreover, the Tm in data set [2] was found to be 61.7 °C.

Consider GAGGTACGAAAGTAACTC (((.(((....))).))), for which the folding enthalpy in data set [1] was -38.6 kcal/mol. The Tm in data set [2] came to 54.1 °C.

Consider GTCACCGAAAGGTCGAC ((((((....))).))), for which the folding enthalpy in data set [1] is -20.1 kcal/mol. For the same sequence, the Tm in data set [2] stood at 48.1 °C.

For GCCCCCGAAAGGGCGGGC ((((((....)))..))), the folding enthalpy in data set [1] is -17.9 kcal/mol. In data set [2], the Tm is 63.7 °C.

As to GCGGGGACGAAAGTCCGC (((..(((....)))))), the folding enthalpy in data set [1] is -13.2 kcal/mol. The Tm in data set [2] turned out to be 58.5 °C.

Consider GATCGGAGCCCCGATC ((((((....)))))), for which, in data set [1], the folding enthalpy was -32.6 kcal/mol. Further, the Tm in data set [2] was found to be 54.7 °C.

With GATGGGGAAACCCATC ((((((....)))))), the folding enthalpy in data set [1] was -34.2 kcal/mol. Besides, in data set [2], the Tm is 57.8 °C.

Take GGGATTGCGAAAGCACCC (((..(((....)))))): the folding enthalpy in data set [1] was -14.5 kcal/mol. Further, the Tm in data set [2] was 41.2 °C.

For GCCAGAGGAAACTCTGAC (.(((((....))))).), the folding enthalpy in data set [1] was -18.3 kcal/mol. Besides, the Tm in data set [2] was found to be 38.6 °C.

With GAATGCGAAAGCAAATTC ((((((....)))..))), the folding enthalpy in data set [1] was -18.9 kcal/mol. Further, in data set [2], the Tm stood at 33.6 °C.

Consider GACGGAGGAAACTCCGCC (.(((((....))))).), for which the folding enthalpy in data set [1] is -14.9 kcal/mol. Also, in data set [2], the Tm turned out to be 48.2 °C.

With GCCCGGCGAAAGCAGCGC ((.(.((....)).).)), in data set [1], the folding enthalpy was -16.4 kcal/mol. Besides, the Tm in data set [2] was 46.5 °C.

Consider GCGATCGGAAACGATTGC ((.((((....)))).)), for which the folding enthalpy in data set [1] is -43.5 kcal/mol. Besides, the Tm in data set [2] was determined as 56.3 °C.

For the sequence GTTACACGAAAGTGCAAC (((.(((....))).))), the folding enthalpy in data set [1] is -23.6 kcal/mol. The Tm in data set [2] is 44.7 °C.
